Laboratory results: ChEMBL document CHEMBL1139268, “Camphor sulfonamide derivatives as novel, potent and selective CXCR3 antagonists” (Bioorg Med Chem Lett, 2009)
In brackets after ≈: the same amount, converted by molar mass.

Key:
[1] = target: T1, C-X-C chemokine receptor type 3 (Homo sapiens, UniProt P49682); test: Antagonist activity at human recombinant CXCR3 receptor expressed in CHO-K1 cells assessed as human IP10-induced calcium flux by FLIPR assay; format: functional, cell-based
T1 sequence (P49682 whole entry): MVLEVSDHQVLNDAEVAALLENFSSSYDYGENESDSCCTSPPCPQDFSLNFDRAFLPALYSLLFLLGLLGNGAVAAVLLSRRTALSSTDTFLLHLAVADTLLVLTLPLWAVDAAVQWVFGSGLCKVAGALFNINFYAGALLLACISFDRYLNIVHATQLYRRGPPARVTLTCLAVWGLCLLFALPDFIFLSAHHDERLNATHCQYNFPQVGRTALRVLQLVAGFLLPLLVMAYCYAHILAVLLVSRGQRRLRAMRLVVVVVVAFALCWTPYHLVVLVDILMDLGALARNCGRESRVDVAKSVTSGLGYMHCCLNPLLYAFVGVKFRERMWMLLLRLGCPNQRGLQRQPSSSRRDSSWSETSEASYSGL

[2] = target: T2, C-X-C chemokine receptor type 3 (Mus musculus, UniProt O88410); test: Antagonist activity at mouse recombinant CXCR3 expressed in human U2OS cells; format: functional, cell-based
T2 sequence (O88410 whole entry): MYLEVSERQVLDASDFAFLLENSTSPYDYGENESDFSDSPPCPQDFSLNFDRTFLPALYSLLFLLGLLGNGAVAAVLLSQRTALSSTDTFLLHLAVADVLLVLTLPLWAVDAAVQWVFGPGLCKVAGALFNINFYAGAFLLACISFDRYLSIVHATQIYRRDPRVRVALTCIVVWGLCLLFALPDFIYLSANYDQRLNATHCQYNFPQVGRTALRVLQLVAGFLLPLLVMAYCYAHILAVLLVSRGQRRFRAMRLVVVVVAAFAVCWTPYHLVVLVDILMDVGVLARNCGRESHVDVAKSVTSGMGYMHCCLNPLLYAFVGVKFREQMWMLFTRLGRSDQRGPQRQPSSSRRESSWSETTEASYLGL
Outline: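 Human U2OS cells were transiently transduced with a mixture of recombinant BacMam viruses, one expressing murine CXCR3 and one expressing chimeric G-protein Gqi5.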

[3] = target: T1, C-X-C chemokine receptor type 3; test: Antagonist activity at human recombinant CXCR3 receptor assessed as human IP10-induced calcium mobilization by FLIPR assay; format: functional; details: read-out: pA2 (converted)
[4] = Aqueous solubility of the compound; format: physicochemical; details: buffer
[5] = Permeability across artificial membrane; format: ADME; details: PAMPA; read-out: permeability

| IC50 [1] | also measured | Structure (SMILES) |
| --- | --- | --- |
| 1580 nM |  | CC1(C)[C@@H]2CC[C@]1(CS(=O)(=O)N1CCN(c3ccc(C(F)(F)F)cn3)CC1)C(=O)C2 |
| 158 nM |  | CC1(C)[C@@H]2CC[C@@]1(CS(=O)(=O)N1CCN(c3ccc(C(F)(F)F)cn3)CC1)C(O)C2 (some centres undefined) |
| 200 nM |  | CC1(O)C[C@H]2CC[C@]1(CS(=O)(=O)N1CCN(c3ccc(C(F)(F)F)cn3)CC1)C2(C)C (some centres undefined) |
| 50.1 nM | IC50 [2]: 158 nM | C[C@H]1CN(S(=O)(=O)C[C@]23CC[C@H](CC2O)C3(C)C)CCN1c1ncc(C(F)(F)F)cc1F (some centres undefined) |
| 63.1 nM | IC50 [2]: 1580 nM | C[C@H]1CN(S(=O)(=O)C[C@]23CC[C@H](C[C@H]2O)C3(C)C)CCN1c1ncc(C(F)(F)F)cc1F |
| 251 nM | IC50 [2]: 1260 nM; Kb [3]: 126 nM | CC1(C)[C@@H]2CC[C@@]1(CS(=O)(=O)N1CCN(c3ccc(C(F)(F)F)cn3)CC1)C(=O)C2 |
| 25100 nM |  | CC1(C)[C@@H]2CC[C@@]1(CS(=O)(=O)N1CCN(c3cc(C(F)(F)F)ccn3)CC1)C(=O)C2 |
| 126 nM | IC50 [2]: 1000 nM | C[C@H]1CN(S(=O)(=O)C[C@]23CC[C@H](CC2=O)C3(C)C)CCN1c1ncc(C(F)(F)F)cn1 |
| 39.8 nM | IC50 [2]: 1580 nM | C[C@H]1CN(S(=O)(=O)C[C@]23CC[C@H](CC24OCCO4)C3(C)C)CCN1c1ncc(C(F)(F)F)cc1F |
| > 12600 nM |  | CC1(C)[C@@H]2CC[C@@]1(CS(=O)(=O)N1CCN(c3nc4ccccc4s3)CC1)C(=O)C2 |
| 316 nM |  | CC1CN(S(=O)(=O)C[C@]23CC[C@H](CC2=O)C3(C)C)CCN1c1ccc(C(F)(F)F)cn1 (some centres undefined) |
| 631 nM |  | CC1CN(c2ccc(C(F)(F)F)cn2)CCN1S(=O)(=O)C[C@]12CC[C@H](CC1=O)C2(C)C (some centres undefined) |
| 6310 nM |  | C[C@@H]1CN(c2ccc(C(F)(F)F)cn2)[C@@H](C)CN1S(=O)(=O)C[C@]12CC[C@H](CC1=O)C2(C)C |
| 158 nM | IC50 [2]: 2510 nM | C[C@H]1CN(S(=O)(=O)C[C@]23CC[C@H](CC2=O)C3(C)C)CCN1c1ccc(C(F)(F)F)cn1 |
| 25100 nM |  | CC1(C)[C@@H]2CC[C@@]1(CS(=O)(=O)N1CCN(c3cccc(C(F)(F)F)n3)CC1)C(=O)C2 |
| > 31600 nM |  | CC1(C)[C@@H]2CC[C@@]1(CS(=O)(=O)N1CCN(c3ccccn3)CC1)C(=O)C2 |
| > 31600 nM |  | CC(=O)c1ccc(N2CCN(S(=O)(=O)C[C@]34CC[C@H](CC3=O)C4(C)C)CC2)nc1 |
| 398 nM |  | CC1(C)[C@@H]2CC[C@@]1(CS(=O)(=O)N1CCN(c3ccc(C(F)(F)F)cn3)C(CO)C1)C(=O)C2 (some centres undefined) |
| 316 nM | IC50 [2]: 631 nM | C[C@H]1CN(S(=O)(=O)C[C@]23CC[C@H](C[C@H]2O)C3(C)C)CCN1c1ccc(C(F)(F)F)cn1 |
| 200 nM |  | CC1(C)[C@@H]2CC[C@@]1(CS(=O)(=O)N1CCN(c3ccc(C(F)(F)F)cn3)CC1)C1(C2)OCCO1 |
| 3160 nM |  | CC1(C)[C@@H]2CC[C@@]1(CS(=O)(=O)N1CCN(c3ncc(C(F)(F)F)cc3[N+](=O)[O-])CC1)C(=O)C2 |
| 158 nM | IC50 [2]: 794 nM | CC1(C)[C@@H]2CC[C@@]1(CS(=O)(=O)N1CCN(c3ncc(C(F)(F)F)cc3F)CC1)C(=O)C2 |
| 501 nM |  | C[C@@H]1CN(S(=O)(=O)C[C@]23CC[C@H](CC2=O)C3(C)C)CCN1c1ncc(C(F)(F)F)cc1F |
| > 31600 nM |  | CC(C)C1CN(S(=O)(=O)C[C@]23CC[C@H](CC2=O)C3(C)C)CCN1c1ccc(C(F)(F)F)cn1 (some centres undefined) |
| > 31600 nM |  | CC1(C)[C@@H]2CC[C@@]1(CS(=O)(=O)N1CCN(c3ccc(C(F)(F)F)cn3)C(c3ccccc3)C1)C(=O)C2 (some centres undefined) |
| 794 nM |  | CCNC(=O)NC1C[C@H]2CC[C@]1(CS(=O)(=O)N1CCN(c3ccc(C(F)(F)F)cn3)CC1)C2(C)C (some centres undefined) |
| 316 nM |  | CC1(C)[C@@H]2CC[C@@]1(CS(=O)(=O)N1CCN(c3ncc(C(F)(F)F)cn3)CC1)C(=O)C2 |
| 631 nM |  | CC1(C)[C@@H]2CC[C@@]1(CS(=O)(=O)N1CCN(c3ncc(Br)cn3)CC1)C(=O)C2 |

| IC50 [1] | also measured | Structure (SMILES) |
| --- | --- | --- |
| > 31600 nM |  | CC1(C)[C@@H]2CC[C@@]1(CS(=O)(=O)N1CCN(c3ccc(C#N)cn3)CC1)C(=O)C2 |
| 6310 nM |  | CC1(C)[C@@H]2CC[C@@]1(CS(=O)(=O)N1CCCN(c3ccc(C(F)(F)F)cn3)CC1)C(=O)C2 |
| 15800 nM |  | CC1(C)[C@@H]2CC[C@@]1(CS(=O)(=O)NC1CCN(c3ccc(C(F)(F)F)cn3)CC1)C(=O)C2 |
| > 31600 nM |  | CN(CCN(C)S(=O)(=O)C[C@]12CC[C@H](CC1=O)C2(C)C)c1ccc(C(F)(F)F)cn1 |
| 2000 nM |  | CC1(C)[C@@H]2CC[C@@]1(CS(=O)(=O)N1CCN(c3ccc(C(F)(F)F)cc3F)CC1)C(=O)C2 |
| > 31600 nM |  | Cc1ccc(N2CCN(S(=O)(=O)C[C@]34CC[C@H](CC3=O)C4(C)C)CC2)nc1 |
| 316 nM |  | CC1(C)[C@@H]2CC[C@@]1(CS(=O)(=O)N1CCN(c3nc(Cl)c(C(F)(F)F)cc3Cl)CC1)C(=O)C2 |
| > 31600 nM |  | CC1(C)[C@@H]2CC[C@@]1(CS(=O)(=O)N1CCN(c3ccc(C(F)(F)F)cc3)CC1)C(=O)C2 |
| 316 nM | IC50 [2]: 6310 nM; solubility [4]: 40 µg/mL (≈ 81 µM); Papp [5]: 56 ×10⁻⁶ cm/s | CC1(C)[C@@H]2CC[C@@]1(CS(=O)(=O)N1CCN(c3ncc(C(F)(F)F)cc3F)[C@H](CO)C1)C(=O)C2 |
| 158 nM | IC50 [2]: 631 nM | C[C@H]1CN(S(=O)(=O)C[C@]23CC[C@H](CC2O)C3(C)C)CCN1c1ccc(C(F)(F)F)cn1 (some centres undefined) |
| 31.6 nM | IC50 [2]: 200 nM | C[C@H]1CN(S(=O)(=O)C[C@]23CC[C@H](C[C@@H]2O)C3(C)C)CCN1c1ccc(C(F)(F)F)cn1 |
| 631 nM |  | CC1(C)[C@@H]2CC[C@@]1(CS(=O)(=O)N1CCN(c3ccc(C(F)(F)F)cn3)CC1)C(NS(C)(=O)=O)C2 (some centres undefined) |
| 398 nM |  | CC1(C)[C@@H]2CC[C@@]1(CS(=O)(=O)N1CCN(c3ncc(C(F)(F)F)cc3Cl)CC1)C(=O)C2 |
| 251 nM |  | CC1(C)[C@@H]2CC[C@@]1(CS(=O)(=O)N1CCN(c3ccc(C(F)(F)F)c(Cl)n3)CC1)C(=O)C2 |
| 794 nM |  | CC1(C)[C@@H]2CC[C@@]1(CS(=O)(=O)N1CCN(c3ccc(C(F)(F)F)cn3)CC1)C(N)C2 (some centres undefined) |
| 2000 nM |  | CC(=O)NC1C[C@H]2CC[C@]1(CS(=O)(=O)N1CCN(c3ccc(C(F)(F)F)cn3)CC1)C2(C)C (some centres undefined) |
| 1580 nM |  | CC1(C)[C@@H]2CC[C@@]1(CS(=O)(=O)N1CCN(c3ccc(Br)cn3)CC1)C(=O)C2 |
| 15800 nM |  | CC1(C)[C@@H]2CC[C@@]1(CS(=O)(=O)N1CCN(c3cc4ccccc4cn3)CC1)C(=O)C2 |
| 7940 nM |  | CCNC1C[C@H]2CC[C@]1(CS(=O)(=O)N1CCN(c3ccc(C(F)(F)F)cn3)CC1)C2(C)C (some centres undefined) |
| 794 nM |  | CC1(C)[C@@H]2CC[C@@]1(CS(=O)(=O)N1CCN(c3ccc(C(F)(F)F)cn3)CC1)C(F)C2 (some centres undefined) |
| > 31600 nM |  | CC1(C)[C@@H]2CC[C@@]1(CS(=O)(=O)N1CCN(c3ncccc3C(F)(F)F)CC1)C(=O)C2 |
| 501 nM |  | C[C@@H]1CN(S(=O)(=O)C[C@]23CC[C@H](CC2=O)C3(C)C)CCN1c1ccc(C(F)(F)F)cn1 |
| 631 nM |  | CCC1CN(S(=O)(=O)C[C@]23CC[C@H](CC2=O)C3(C)C)CCN1c1ccc(C(F)(F)F)cn1 (some centres undefined) |
| > 31600 nM |  | CC1(C)[C@@H]2CC[C@@]1(CS(=O)(=O)N1CCN(c3ccc([N+](=O)[O-])cn3)CC1)C(=O)C2 |
| 5010 nM |  | CC1(C)[C@@H]2CC[C@@]1(CS(=O)(=O)N1CCN(c3ccc(C(F)(F)F)nn3)CC1)C(=O)C2 |
| > 31600 nM |  | CC1(C)[C@@H]2CC[C@@]1(CS(=O)(=O)N1C[C@@H]3C[C@H]1CN3c1ccc(C(F)(F)F)cn1)C(=O)C2 |
| 31600 nM |  | CC1(C)[C@@H]2CC[C@@]1(CS(=O)(=O)N1CCC(Nc3ccc(C(F)(F)F)cn3)CC1)C(=O)C2 |
